From ChEMBL document CHEMBL5674883, “The Heterochromatin Landscape in Migrating Cells and the Importance of H3K27me3 for Associated Transcriptome Alterations” (Cells, 2018)

What was measured:
Assay type in all cases: cell-based
[1] = target: Histone-lysine N-methyltransferase EZH2 (Mus musculus) (UniProt Q61188); experiment: Inhibition of EZH2 in mouse B16-F1 migrating cells assessed as fold change in H3K27me3-buffered regulated Pde4d-mRNA expression at 3 uM measured by ChIP-seq analysis relative to control cells
Histone-lysine N-methyltransferase EZH2 (Mus musculus), sequence (Q61188 whole entry): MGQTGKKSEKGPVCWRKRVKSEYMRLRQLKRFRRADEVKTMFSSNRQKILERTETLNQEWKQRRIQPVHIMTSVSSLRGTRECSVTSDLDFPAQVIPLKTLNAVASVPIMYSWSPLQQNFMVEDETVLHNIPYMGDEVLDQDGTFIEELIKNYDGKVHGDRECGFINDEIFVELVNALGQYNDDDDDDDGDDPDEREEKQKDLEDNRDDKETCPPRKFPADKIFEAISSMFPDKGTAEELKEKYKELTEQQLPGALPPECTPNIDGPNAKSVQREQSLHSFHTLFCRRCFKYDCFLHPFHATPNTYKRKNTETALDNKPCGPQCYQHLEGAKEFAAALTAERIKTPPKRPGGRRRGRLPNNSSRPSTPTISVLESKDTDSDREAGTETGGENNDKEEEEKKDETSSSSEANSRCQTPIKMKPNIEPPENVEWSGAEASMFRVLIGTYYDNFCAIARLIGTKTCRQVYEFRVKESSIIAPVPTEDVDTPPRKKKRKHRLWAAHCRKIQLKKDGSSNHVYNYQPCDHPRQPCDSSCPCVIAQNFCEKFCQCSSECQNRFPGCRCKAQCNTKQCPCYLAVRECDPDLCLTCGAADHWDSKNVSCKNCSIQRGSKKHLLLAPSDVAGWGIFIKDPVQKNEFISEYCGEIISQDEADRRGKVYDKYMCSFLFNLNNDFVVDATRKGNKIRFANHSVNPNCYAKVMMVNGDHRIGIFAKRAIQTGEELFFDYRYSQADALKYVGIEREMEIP
Outline: (§1)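 Confluent B16-F1 cells on fibronectin-coated plates, cultured at 37 °C and 7% CO2, were scratched at multiple sites to induce migration. They were then held 3 h in growth medium containing 3 µM GSK343, with the inhibitor added 3 h before lysis. Unscratched cells served as controls. Poly A mRNA was analysed by RNA-seq (n=3 GSK343, n=5 controls). Linear models removed batch effects, and buffered genes were those altered only under GSK343 (FDR <0.05, fold change >1.3).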

[2] = target: Histone-lysine N-methyltransferase EZH2 (Mus musculus) (UniProt Q61188); experiment: Inhibition of EZH2 in mouse B16-F1 migrating cells assessed as fold change in H3K27me3-buffered regulated Rassf1-mRNA expression at 3 uM measured by […] analysis relative to control cells; outline: as §1
[3] = target: Histone-lysine N-methyltransferase EZH2 (Mus musculus) (UniProt Q61188); experiment: Inhibition of EZH2 in mouse B16-F1 migrating cells assessed as fold change in H3K27me3-dependent regulated Id1-mRNA expression at 3 uM measured by […] analysis relative to control cells
Outline: (§2)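 Confluent B16-F1 cells on fibronectin-coated plates were scratched at multiple sites, washed once with DMEM and left to migrate 3 h in growth medium (37 °C, 7% CO2); unscratched cells served as control. GSK343 (3 µM) was added 3 h before lysis. Poly A mRNA was sequenced (RNA-seq), with 5 replicates for untreated and 3 for treated cells. Differential expression was called by linear model with batch correction, at FDR <0.05 and fold change ≥1.3.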

[4] = target: Histone-lysine N-methyltransferase EZH2 (Mus musculus) (UniProt Q61188); experiment: Inhibition of EZH2 in mouse B16-F1 migrating cells assessed as fold change in H3K27me3-dependent regulated Ddit4-mRNA expression at 3 uM measured by […] analysis relative to control cells; outline: as §2
[5] = target: Histone-lysine N-methyltransferase EZH2 (Mus musculus) (UniProt Q61188); experiment: Inhibition of EZH2 in mouse B16-F1 migrating cells assessed as fold change in H3K27me3-buffered regulated Mpp7-mRNA expression at 3 uM measured by […] analysis relative to control cells; outline: as §1
[6] = target: Histone-lysine N-methyltransferase EZH2 (Mus musculus) (UniProt Q61188); experiment: Inhibition of EZH2 in mouse B16-F1 migrating cells assessed as fold change in H3K27me3-buffered regulated Ccdc18-mRNA expression at 3 uM measured by […] analysis relative to control cells; outline: as §1
[7] = target: Histone-lysine N-methyltransferase EZH2 (Mus musculus) (UniProt Q61188); experiment: Inhibition of EZH2 in mouse B16-F1 migrating cells assessed as fold change in H3K27me3-buffered regulated Pcf11-mRNA expression at 3 uM measured by […] analysis relative to control cells; outline: as §1
[8] = target: Histone-lysine N-methyltransferase EZH2 (Mus musculus) (UniProt Q61188); experiment: Inhibition of EZH2 in mouse B16-F1 migrating cells assessed as fold change in H3K27me3-buffered regulated Pygm-mRNA expression at 3 uM measured by […] analysis relative to control cells; outline: as §1
[9] = target: Histone-lysine N-methyltransferase EZH2 (Mus musculus) (UniProt Q61188); experiment: Inhibition of EZH2 in mouse B16-F1 migrating cells assessed as fold change in H3K27me3-buffered regulated Irf1-mRNA expression at 3 uM measured by […] analysis relative to control cells; outline: as §1
[10] = target: Histone-lysine N-methyltransferase EZH2 (Mus musculus) (UniProt Q61188); experiment: Inhibition of EZH2 in mouse B16-F1 migrating cells assessed as fold change in H3K27me3-dependent regulated Gm43909-mRNA expression at 3 uM measured by […] analysis relative to control cells; outline: as §2
[11] = target: T1, RNA polymerase II (Mus musculus) (UniProt P08775+Q8CFI7+P97760+A0A3Q4L2S8+Q80UW8+P61219+P62488+Q923G2+P60898+O08740+Q63871+P62876); experiment: Inhibition of RNA polymerase II in mouse B16-F1 migrating cells assessed as fold change in Zfp280c-RNA stability at 0.1 mM measured by […] analysis relative to control cells
[12] = target: T1, RNA polymerase II (Mus musculus); experiment: Inhibition of RNA polymerase II in mouse B16-F1 migrating cells assessed as fold change in Yes1-RNA stability at 0.1 mM measured by […] analysis relative to control cells
[13] = target: T1, RNA polymerase II (Mus musculus); experiment: Inhibition of RNA polymerase II in mouse B16-F1 migrating cells assessed as fold change in Brd2-RNA stability at 0.1 mM measured by […] analysis relative to control cells
[14] = target: T1, RNA polymerase II (Mus musculus); experiment: Inhibition of RNA polymerase II in mouse B16-F1 migrating cells assessed as fold change in Mapre3-RNA stability at 0.1 mM measured by ChIP-seq analysis relative to control cells
[15] = target: T1, RNA polymerase II (Mus musculus); experiment: Inhibition of RNA polymerase II in mouse B16-F1 migrating cells assessed as fold change in Agps-RNA stability at 0.1 mM measured by […] analysis relative to control cells
[16] = target: T1, RNA polymerase II (Mus musculus); experiment: Inhibition of RNA polymerase II in mouse B16-F1 migrating cells assessed as fold change in Dnttip2-RNA stability at 0.1 mM measured by ChIP-seq analysis relative to control cells
Outline: (§3)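 Mouse B16-F1 melanoma cells grown to confluence on fibronectin in DMEM/10% FCS at 37 °C, 7% CO2. Migration induced by multiple scratches and 3 h incubation; unscratched controls. DRB 0.1 mM added 3 h before lysis. RNA from poly A-selected mRNA was sequenced (RNA-seq, three replicates per DRB group). Fold change computed for DRB-treated migrating vs DRB-treated control cells; cutoffs fold change >1.3, FDR <0.05.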

[17] = target: T1, RNA polymerase II (Mus musculus); experiment: Inhibition of RNA polymerase II in mouse B16-F1 migrating cells assessed as fold change in Cul4b-RNA stability at 0.1 mM measured by […] analysis relative to control cells; outline: as §3
[18] = target: T1, RNA polymerase II (Mus musculus); experiment: Inhibition of RNA polymerase II in mouse B16-F1 migrating cells assessed as fold change in Ndrg1-RNA stability at 0.1 mM measured by ChIP-seq analysis relative to control cells
[19] = target: T1, RNA polymerase II (Mus musculus); experiment: Inhibition of RNA polymerase II in mouse B16-F1 migrating cells assessed as fold change in Higd1a-RNA stability at 0.1 mM measured by ChIP-seq analysis relative to control cells
[20] = target: T1, RNA polymerase II (Mus musculus); experiment: Inhibition of RNA polymerase II in mouse B16-F1 migrating cells assessed as fold change in Gria4-RNA stability at 0.1 mM measured by ChIP-seq analysis relative to control cells
[21] = target: T1, RNA polymerase II (Mus musculus); experiment: Inhibition of RNA polymerase II in mouse B16-F1 migrating cells assessed as fold change in Vps72-RNA stability at 0.1 mM measured by […] analysis relative to control cells
[22] = target: T1, RNA polymerase II (Mus musculus); experiment: Inhibition of RNA polymerase II in mouse B16-F1 migrating cells assessed as fold change in Fxr1-RNA stability at 0.1 mM measured by ChIP-seq analysis relative to control cells
[23] = target: T1, RNA polymerase II (Mus musculus); experiment: Inhibition of RNA polymerase II in mouse B16-F1 migrating cells assessed as fold change in Zcchc10-RNA stability at 0.1 mM measured by […] analysis relative to control cells
[24] = target: T1, RNA polymerase II (Mus musculus); experiment: Inhibition of RNA polymerase II in mouse B16-F1 migrating cells assessed as fold change in Cenpc1-RNA stability at 0.1 mM measured by […] analysis relative to control cells

`CCCc1cc(C)[nH]c(=O)c1CNC(=O)c1cc(-c2ccnc(N3CCN(C)CC3)c2)cc2c1cnn2C(C)C` gave a log2FC [1] of 0.75, a log2FC [2] of -0.52 and a log2FC [3] of 0.16. The log2FC [4] was -0.53, the log2FC [5] was 0.51 and the log2FC [6] was -0.87. The log2FC [7] was -0.39, the log2FC [8] was 0.85 and the log2FC [9] was -0.62. For the same compound, the log2FC [10] was -0.39.
Compound `OC[C@H]1O[C@@H](n2cnc3cc(Cl)c(Cl)cc32)[C@H](O)[C@@H]1O` has a log2FC [11] of -0.98, a log2FC [12] of -0.83 and a log2FC [13] of -0.66. It also gave a log2FC [14] of 0.77, a log2FC [15] of -0.58 and a log2FC [16] of -0.87. The log2FC [17] was -0.49, the log2FC [18] was 0.7 and the log2FC [19] was 0.77. For the same compound, the log2FC [20] was -0.5, the log2FC [21] was 0.46 and the log2FC [22] was -0.67. The log2FC [23] was -0.7 and the log2FC [24] was -0.84.
